# High-throughput results deposited in PubChem BioAssay by several laboratories.
# WT yeast gro inh – growth inhibition of WT yeast, mitochondrial fusion screen | mitochondrial fusion phenotypic screen, WT strain | inhibition, % at 10 µM | 190,000 compounds, 2.1% hits | AID 1362; in the data active = inhibition above about 58%; tested in S. cerevisiae
# Arbovirus anti – antivirals against arbovirus infection | arbovirus infection cell-based antiviral screen | inhibition, % at 10 µM | 200,000 compounds, 0.37% hits; in the data active = inhibition above about 30%
# TNAP inh hiacc – inhibitors of human TNAP at high phosphate acceptor concentration. P05186. purified TNAP, CDP-star luminescence, 1 M DEA. inhibition, % at 20 µM. 200,000 compounds, 0.03% hits. AID 1135;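 active = over 50% inhibition of tissue-nonspecific alkaline phosphatase at 20 µM in the single-dose screen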;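 note: plate controls were DMSO wells for no effect and EDTA-quenched wells as full inhibition for full effect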
# Target sequence (P05186 whole entry, looked up): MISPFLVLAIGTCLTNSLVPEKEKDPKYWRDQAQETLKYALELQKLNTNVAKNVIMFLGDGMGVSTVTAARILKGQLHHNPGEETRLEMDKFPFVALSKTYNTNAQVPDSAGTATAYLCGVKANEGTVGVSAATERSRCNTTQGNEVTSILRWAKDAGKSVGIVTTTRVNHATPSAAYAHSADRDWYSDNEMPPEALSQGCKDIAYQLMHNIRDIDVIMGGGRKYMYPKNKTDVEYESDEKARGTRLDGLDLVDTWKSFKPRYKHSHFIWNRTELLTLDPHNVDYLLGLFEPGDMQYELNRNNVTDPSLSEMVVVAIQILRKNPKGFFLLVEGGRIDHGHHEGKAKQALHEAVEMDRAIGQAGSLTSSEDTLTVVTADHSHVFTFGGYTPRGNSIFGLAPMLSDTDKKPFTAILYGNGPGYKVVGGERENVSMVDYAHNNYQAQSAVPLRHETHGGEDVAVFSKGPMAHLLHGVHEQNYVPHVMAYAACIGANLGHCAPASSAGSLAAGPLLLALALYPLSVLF
# TNAP act hi DEA – increases human TNAP activity under high phosphate acceptor concentration | purified TNAP, CDP-star luminescence, 1 M DEA, 30 min; stronger effect = higher value; 0 = EDTA background, 1 = DMSO-only activity | activation factor at 20 µM | 200,000 tested, under 10 active | AID 1136;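 active = activation factor at least 2 at 20 µM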
#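 Measured by: Luminescent substrate turnover signal | Test system: Human TNAP | Input: TNAP 1/800 final | Dosing: 20 µM single point | Schedule: 30 min, room temperature | Controls: EDTA wells as negative control, DMSO wells as positive control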
# TNAP inh noacc – inhibitors of human TNAP without phosphate acceptor | purified TNAP, CDP-star luminescence, 30 min | inhibition, % at 20 µM | 200,000 compounds, 0.26% hits;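 active = tissue-nonspecific alkaline phosphatase inhibition above about 50% at 20 µM in the single-dose screen, limit read from the data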;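 note: 0% = DMSO negative control and 100% = EDTA positive control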
# * marks the source's active call; other numbers are inactive results. Compounds with a hit are over-represented: about 2.6% of the library has one in this group of screens.
SMILES,WT yeast gro inh,Arbovirus anti,TNAP inh hiacc,TNAP act hi DEA,TNAP inh noacc
COc1ccc(NC(=O)/C(=C\c2ccncc2)NC(=O)c2ccccc2)cc1,0.9,1.1,-2.7,1,-10.8
CCCc1ccc(OCC(=O)NNC(=O)c2cccnc2)cc1,3.4,-2.7,0.3,1,-20.1
N=c1c2c(-c3ccccc3)c(-c3ccccc3)n(Cc3ccco3)c2ncn1Cc1ccco1,2.9,-34.0,-1.0,1,-1.8
CC(C)(C)n1nnnc1C(c1ccc(Cl)cc1)N(Cc1cccnc1)Cc1ccco1 (stereo not given),68.2*,-19.4,-5.2,1.1,-10.3
CCCCS(=O)CC(COCc1ccccc1)OC(=O)CSc1nc(C)cc(C)n1 (stereo not given),11.0,2.6,-10.4,1.1,-5.6
CCOC(=O)c1c(CC(C)C)csc1NC(=O)C(C)C,6.2,-1.1,0.5,1,-3.9
Cc1ccc(Nc2nc(N)c([N+](=O)[O-])c(N3CCCC(C)C3)n2)cc1C (stereo not given),96.1*,-48.3,5.8,0.9,0.0
N/C(=N\OC(=O)COc1ccc2ccccc2c1Br)c1ccncc1,5.3,-6.5,-6.5,1.1,-10.3
Cc1cccc(NS(=O)(=O)c2ccc(C3CCCCC3)cc2)c1,73.7*,-32.6,0.2,1,-4.5
O=C1CC(=O)N(Cc2ccco2)C(=O)N1,-0.9,34.1*,-2.5,1,8.9
CCOC(=O)Cn1c(=NC(=O)c2ccc([N+](=O)[O-])s2)sc2ccccc21,64.5*,-4.6,3.9,1,-16.6
O=C(OCc1nnc(-c2ccccc2)o1)c1cc2ccccc2cc1O,1.4,8.9,-2.7,1,-21.3
O=C(O)Cc1ccc2oc(-c3cccnc3)nc2c1,-3.8,1.4,-4.2,1,-2.9
COc1ccc(/C=C2/C(=O)N(CC3CCCO3)C(=S)N2C)c(OC)c1 (stereo not given),-8.9,51.9*,6.3,0.9,-2.3
Cc1cccc(C2=N/C(=C\c3cccs3)C(=O)O2)c1,-6.1,2.6,-3.7,1,1.4
CC1CC(N(C(=O)c2ccc(Cl)cc2)c2ccccc2)c2ccccc2N1C(=O)c1ccco1 (stereo not given),83.6*,-22.8,-9.5,1.1,-9.1
CC(C)NS(=O)(=O)c1ccc(CCC(=O)Nc2ccc3c(c2)OCO3)cc1,13.9,-3.2,-5.8,1.1,-17.7
Cc1nnc(SCC(=O)N2c3ccccc3C(C)(c3ccccc3)CC2(C)C)s1 (stereo not given),40.4,2.8,-3.8,1,21.8
Brc1ccccc1/C=N/Nc1ccc2ccccc2n1,68.6*,39.2*,-0.3,1,-53.6
Cc1nn(Cc2ccccc2)c2sc(C(=O)N3CCN(Cc4ccc5c(c4)OCO5)CC3)cc12,18.9,-11.9,1.7,1,-2.6
O=c1cc(N2CCCCC2)c(-c2ccccc2)nn1Cc1ccccc1Cl,88.3*,-42.0,-3.7,1,-8.5
COc1cccc(Nc2c3c(nc4c(-c5ccccc5)c(C)nn24)CCC3)c1,67.2*,7.4,-3.9,1,-15.8
O=C1C(Cl)=C(NCC2CCCO2)C(=O)N1Cc1ccccc1 (stereo not given),21.7,-0.8,2.8,1,-3.6
CCCc1sc(N/N=C/c2ccccn2)nc1-c1ccc(F)cc1,83.0*,-25.9,10.1,0.9,-13.2
CC1Cc2ccccc2N1C(=O)c1cc2sccc2n1Cc1ccc(F)cc1 (stereo not given),24.1,13.8,-2.0,1,-6.8
SMILES,WT yeast gro inh,Arbovirus anti,TNAP inh hiacc,TNAP act hi DEA,TNAP inh noacc
CN(/N=C\c1ccc(O)c(O)c1)c1nc(-c2ccccc2)cc(-c2ccccc2)n1,71.1*,-33.3,12.6,0.9,19.5
O=C(NC(=S)NCCC1=CCCCC1)c1cccnc1,44.2,4.2,-2.8,1,3.2
CCOc1ccc2cc(/C=C/C(=O)c3ccco3)c(Cl)nc2c1,3.0,-7.9,-7.6,1.1,-2.8
CN1CCN(c2nc(NCCOC34CC5CC(CC(C5)C3)C4)nc(OCC(F)(F)F)n2)CC1,83.5*,-27.8,-2.7,1,-5.4
COc1ccc(/C=C/C(=O)Nc2ccccc2C(=O)O)cc1,-1.5,50.9*,-1.9,1,-3.3
Cc1[nH]nc(N)c1N=Nc1ccc(Br)cc1,55.2,-23.0,2.5,1,-62.3
COc1cccc(-c2nc(-c3ccccc3)nc(N3CCN(C)CC3)c2C#N)c1,80.9*,-30.0,-2.6,1,-10.6
COc1ccccc1/C=N/N(C(C)=O)c1nc(-c2ccc(F)cc2)cs1,-11.2,15.3,3.0,1,-7.7
Cc1cc(NC(=S)N(Cc2cccc(Br)c2)CC2CCC(C(=O)O)CC2)ccc1Cl (stereo not given),71.0*,-9.5,-1.8,1,7.5
CCCCOc1ccc(C(O)C(CN2CCCCC2)c2ccccc2)cc1 (stereo not given),10.6,36.9*,-4.8,1,-13.2
